Experimental data taken from ChEMBL document CHEMBL1121744, “Synthesis and antihypertensive activity of a series of 8-substituted 1-oxa-3,8-diazaspiro[4.5]decan-2-ones” (J Med Chem, 1981).
Activity calls are given as the source filed them. The rule behind the calls is not given here.

Experiments:
[1] = target: T1, Adrenergic receptor alpha-2 (Rattus norvegicus, UniProt P22086+P19328+P22909); experiment: Antagonistic potency of compound for Alpha-2 adrenergic receptor; assay type: functional
T1 sequence (P22086 whole entry): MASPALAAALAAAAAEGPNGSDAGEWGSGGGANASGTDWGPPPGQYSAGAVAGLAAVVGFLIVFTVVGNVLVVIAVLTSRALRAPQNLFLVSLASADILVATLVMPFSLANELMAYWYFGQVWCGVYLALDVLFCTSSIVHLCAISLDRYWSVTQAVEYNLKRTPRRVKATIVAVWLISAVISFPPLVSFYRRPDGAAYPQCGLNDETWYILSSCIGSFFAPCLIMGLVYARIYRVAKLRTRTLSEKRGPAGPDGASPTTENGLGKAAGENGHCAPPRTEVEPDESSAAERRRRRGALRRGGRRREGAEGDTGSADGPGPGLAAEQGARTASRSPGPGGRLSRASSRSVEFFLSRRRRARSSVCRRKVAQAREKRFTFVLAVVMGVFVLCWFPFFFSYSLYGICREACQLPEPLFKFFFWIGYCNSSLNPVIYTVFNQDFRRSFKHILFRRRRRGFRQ
T1 sequence (P19328 whole entry): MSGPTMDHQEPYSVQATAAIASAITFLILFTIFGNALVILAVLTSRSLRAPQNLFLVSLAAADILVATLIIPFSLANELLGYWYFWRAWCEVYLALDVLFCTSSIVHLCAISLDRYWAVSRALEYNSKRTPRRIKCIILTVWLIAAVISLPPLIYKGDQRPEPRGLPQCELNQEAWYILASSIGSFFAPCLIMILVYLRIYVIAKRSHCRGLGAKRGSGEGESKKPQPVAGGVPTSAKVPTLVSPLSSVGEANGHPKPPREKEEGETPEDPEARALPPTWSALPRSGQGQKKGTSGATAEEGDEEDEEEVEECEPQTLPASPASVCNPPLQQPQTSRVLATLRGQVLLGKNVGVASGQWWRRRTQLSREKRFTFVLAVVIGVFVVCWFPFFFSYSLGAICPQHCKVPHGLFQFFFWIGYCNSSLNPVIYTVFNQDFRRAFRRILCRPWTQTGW
T1 sequence (P22909 whole entry): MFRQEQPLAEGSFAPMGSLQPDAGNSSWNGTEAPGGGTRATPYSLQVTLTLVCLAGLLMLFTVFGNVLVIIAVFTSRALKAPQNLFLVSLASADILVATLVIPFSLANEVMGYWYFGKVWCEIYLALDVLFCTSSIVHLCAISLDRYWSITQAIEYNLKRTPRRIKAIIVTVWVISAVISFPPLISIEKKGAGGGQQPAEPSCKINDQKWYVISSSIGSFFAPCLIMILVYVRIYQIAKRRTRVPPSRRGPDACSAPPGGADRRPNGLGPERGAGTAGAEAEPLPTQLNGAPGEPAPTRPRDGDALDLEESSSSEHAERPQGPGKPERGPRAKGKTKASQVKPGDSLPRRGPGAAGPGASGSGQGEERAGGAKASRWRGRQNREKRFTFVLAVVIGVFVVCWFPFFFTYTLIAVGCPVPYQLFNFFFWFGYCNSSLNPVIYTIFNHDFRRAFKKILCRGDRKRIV

[2] = system: Canis familiaris; experiment: Percent inhibition of the pressor responses to 0.75 ug/kg iv norepinephrine in pentobarbital-anesthetized dogs for a dose of 0.316 mg/kg; assay type: functional; details: Canis lupus familiaris
Method in brief: (§1)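 Pentobarbital-anesthetized dogs (35 mg/kg iv) with femoral arterial pressure recording. Epinephrine (1 μg/kg), norepinephrine (0.75 μg/kg) and phenylephrine (7.5 μg/kg) iv challenges were given about every 10 min before and after rising iv test doses, which were spaced 90 min apart. Value is % inhibition of the pressor response.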

[3] = system: Canis familiaris; experiment: Percent inhibition of the pressor responses to 0.75 ug/kg iv norepinephrine in pentobarbital-anesthetized dogs for a dose of 1 mg/kg; assay type: functional; details: Canis lupus familiaris; method in brief: as §1
[4] = system: Canis familiaris; experiment: Change in mean arterial pressure in anesthetized dogs for a dose of 0.01 mg/kg; assay type: functional, Canis lupus familiaris, Artery
Method in brief: (§2)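 Dogs anesthetized with sodium pentobarbital (35 mg/kg iv), femoral artery cannulated for pressure, ECG-triggered heart rate, femoral vein for dosing. Rising iv doses were given 90 min apart, and each dose is the full dose, not cumulative. Value is the maximal mean arterial pressure change 10–15 min after each dose, two dogs per compound, ±3 mmHg. Saline served as control.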

[5] = system: Canis familiaris; experiment: Change in mean arterial pressure in anesthetized dogs for a dose of 0.1 mg/kg; assay type: functional, Canis lupus familiaris, Artery; method in brief: as §2
[6] = system: Canis familiaris; experiment: Change in mean arterial pressure in anesthetized dogs for a dose of 0.316 mg/kg; assay type: functional, Canis lupus familiaris, Artery; method in brief: as §2
[7] = system: Canis familiaris; experiment: Change in mean arterial pressure in anesthetized dogs for a dose of 3.16 mg/kg; assay type: functional, Canis lupus familiaris, Artery; method in brief: as §2
[8] = system: Rattus norvegicus; experiment: Antihypertensive activity as percentage fall in systolic blood pressure in spontaneously hypertensive rats after a period of 4 hr for a dose of 50 mg/kg po; assay type: functional, Artery
Method in brief: (§3)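 Male Okamoto-Aoki SHR, trained, in groups of four matched for mean systolic pressure; one group per run received water vehicle. Oral dosing in water (0.1 mL per 10 g) on two consecutive mornings. After the day-2 dose, rats were restrained at 30.0 ± 1.0 °C. Systolic pressure was read by tail cuff (inflated to 300 mmHg, first pulse) at 1–4 h. % fall is versus the untreated control group, by 1-tail t test (p ≤ 0.05).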

[9] = system: Rattus norvegicus; experiment: The antihypertensive activity as percentage fall in systolic blood pressure in spontaneously hypertensive rats after a period of 1 hr for a dose of 25 mg/kg po; assay type: functional, Artery; method in brief: as §3
[10] = system: Rattus norvegicus; experiment: The antihypertensive activity as percentage fall in systolic blood pressure in spontaneously hypertensive rats after a period of 4 hr for a dose of 25 mg/kg po; NS=Not significant; assay type: functional, organism-based; design: dose 25 mg/kg; details: Artery; method in brief: as §3
[11] = system: Canis familiaris; experiment: Change in mean arterial pressure in anesthetized dogs for a dose of 10 mg/kg; assay type: functional, Canis lupus familiaris, Artery; method in brief: as §2
[12] = system: Canis familiaris; experiment: Percent inhibition of the pressor responses to 1 ug/kg iv Epinephrine in pentobarbital-anesthetized dogs for a dose of 0.1 mg/kg; assay type: functional; details: Canis lupus familiaris
Method in brief: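 Dogs anesthetized with sodium pentobarbital 35 mg/kg iv; femoral artery cannulated for blood pressure, femoral vein for dosing. Epinephrine 1 μg/kg iv given at about 10-min intervals before and after increasing test doses. Test doses given iv at 90-min intervals. Result is per cent inhibition of the pressor response.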

[13] = system: Rattus norvegicus; experiment: The antihypertensive activity as percentage fall in systolic blood pressure in spontaneously hypertensive rats after a period of 1 hr for a dose of […]; assay type: functional, Artery
Method in brief: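 Male Okamoto-Aoki SHR, trained, in groups of four matched for systolic pressure, with a concurrent vehicle control group. Oral dosing on two consecutive mornings, in water as solution or suspension at 0.1 mL/10 g. On day 2 rats were restrained at 30.0 ± 1.0 °C. Tail-cuff systolic pressure, four traces per rat, read at each hour. Per cent fall versus control; 1-tail t test, p ≤ 0.05.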

[14] = system: Rattus norvegicus; experiment: The antihypertensive activity as percentage fall in systolic blood pressure in spontaneously hypertensive rats after a period of 3 hr for a dose of 50 mg/kg po
[15] = system: Rattus norvegicus; experiment: The antihypertensive activity as percentage fall in systolic blood pressure in spontaneously hypertensive rats after a period of 4 hr for a dose of 50 mg/kg po

SMILES	pA2 [1]	inhibition in vivo at 0.316 mg/kg [2]	inhibition in vivo at 1 mg/kg [3]	MAP [4]	MAP [5]	MAP [6]	MAP [7]	Decrease in blood pressure [8]	Decrease in blood pressure [9]	Decrease in blood pressure [10]	MAP [11]	inhibition in vivo at 0.1 mg/kg [12]	Decrease in blood pressure [13]	Decrease in blood pressure [14]	Decrease in blood pressure [15]
CN1CC2(CCN(CC(O)C3COc4ccccc4O3)CC2)OC1=O (stereo not drawn)	6.4	41%	60%	4 mmHg	4 mmHg	0 mmHg	-18 mmHg	16%	27%	inactive					
O=C1NCC2(CCN(CCc3c[nH]c4ccccc34)CC2)O1	< 5				-2 mmHg			8%			-6 mmHg	> 100%	14%	8%	11%
